Only some compounds are listed: those with a hit (about 2.9% of all), similar ones and a draw of the others.
PGC1a acetyl inh: modulators of PGC1a acetylation | U2OS PGC1a acetylation, AlphaScreen anti-acetyl-lysine; with virally co-expressed GCN5 acetyltransferase | inhibition, % at 15.6 µM | 0.17% of 350,000 active | AID 651687;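 active means every replicate shows inhibition of at least 40%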;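 further: 0% = neutral control wells and 100% = positive control wells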
PglD DTNB: inhibitors of Campylobacter jejuni PglD acetyltransferase. purified PglD enzyme, DTNB colorimetric CoA detection. inhibition, % at 12.5 µM. 0.098% of 360,000 active. AID 602405; in the data active means inhibition above about 16%, passing the limit was not always enough
rRNA inh HTS: selective bacterial rRNA inhibition in E. coli; E. coli WT GFP vs humanized-ribosome RFP mutants, fluorescence, 24 h; hits give low values; DMSO median 0, no signal -100; GFP signal change (wild-type ribosome), % (test concentration not listed); 1.6% of 350,000 active; AID 720706;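 active means significant combined selectivity score with lowered wild-type GFP, culture density cut under 30%, mutant RFP and density less affected; inactive means any of these conditions unmet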
Vif inh: inhibitors of HIV Vif. HEK293T cells, Vif self-association by quenched fluorescence, imaging, 24 h. inhibition, % at 7.49 µM. 0.35% of 340,000 active; in the data active means inhibition above about 50%, passing the limit was not always enough
FGF22 binding: FGF22 (human) thermal shift binding. AID 651658. recombinant FGF22 thermal shift, SYPRO orange fluorescence; percent of sucrose octasulfate shift, DMSO zero. activity (Tm shift, normalised), % at 9.99 µM. Q9HCT0. 1.5% of 340,000 active;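 active means mean Tm shift, scaled 0 neutral to 100 positive control, at about 1.3% or above, every replicate too, limit read from the data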
Target sequence (Q9HCT0 whole entry, looked up): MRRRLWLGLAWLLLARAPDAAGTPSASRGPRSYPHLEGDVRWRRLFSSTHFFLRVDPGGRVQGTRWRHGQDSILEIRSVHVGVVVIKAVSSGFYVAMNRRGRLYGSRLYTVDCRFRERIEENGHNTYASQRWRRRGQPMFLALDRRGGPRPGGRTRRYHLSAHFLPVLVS
Cneo AK release: Cryptococcus neoformans lysis via adenylate kinase release | lysis activity, % at 15 µM | AID 651654 | 0.2% of 360,000 active | C. neoformans lysis, adenylate kinase release luminescence, 4 h; normalised: neutral wells 0, clomiphene wells 100;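 active means mean lysis activity across replicates of at least 80%, whatever share of replicates individually reach that level; inactive means mean lysis activity below 80%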
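Signal: Adenylate kinase release luminescence | Assay system: Log-phase Cryptococcus neoformans yeast cells | Input: Cells at 5 × 10^6 per mL | Buffer or medium: Fresh YPD growth medium | Compound: Single dose | Schedule: Static 4 h at 37 °C with compound, 1 h detection | Controls: Clomiphene | Read-out: Luminescence rise reflecting yeast cell lysis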
The depositor's hits bear a star; x = no result shown.

SMILES | PGC1a acetyl inh | PglD DTNB | rRNA inh HTS | Vif inh | FGF22 binding | Cneo AK release
Cc1ccc(S(=O)(=O)CNC(=S)c2ccc3ccccc3c2)cc1 | 6 | 6 | -24* | -3 | 0 | 13
CCC(=O)N(C)C[C@@H]1Oc2cc(C#CC(C)(C)O)ccc2S(=O)(=O)N([C@H](C)CO)C[C@@H]1C | -1 | -3 | 1 | x | 0 | 0
CC(C)(CO)CNC(=O)CCc1nnc(CCCc2ccccc2)o1 | x | x | 3 | -2 | 43* | x
Cc1ccc(NC(=O)/C(=C/c2cccs2)NC(=O)c2ccco2)c(C)c1 | x | x | -30* | 5 | 0 | x
CO[C@@H]1CN(C)C(=O)c2ccc(NC(=O)Nc3cc(F)ccc3F)cc2OC[C@@H](C)N(C(=O)c2cnccn2)C[C@@H]1C | -5 | x | -1 | x | 0 | x
COc1ccc2nc(Nc3nc4cc5c(cc4s3)OCO5)sc2c1 | x | x | x | 5 | x | x
Nc1nc(SCC(=O)Nc2cccc(Oc3ccccc3)c2)n[nH]1 | x | x | -24* | -1 | 0 | x
C[C@H](O)C#Cc1ccc2c(c1)O[C@H](CN(C)C(=O)C1CCCCC1)[C@@H](C)CN([C@@H](C)CO)S2(=O)=O | 0 | 4 | -1 | x | 0 | 0
COc1ccc([N+](=O)[O-])cc1/C=N/NC(=O)c1nonc1N | 6 | x | 17 | 22 | 0 | -3
C#CCOCCOCCOCCNc1nc(N2CCOCC2)nc(N2CCN(C(=O)CCCCCCCCCCNC(=O)[C@H]([C@@H](C)CC)n3cc(CCCCN=C(N)N)nn3)CC2)n1 | x | 3 | -54 | 0 | 1 | 2
C[C@H](CO)N1C[C@H](C)[C@H](CN(C)Cc2ccncc2)OCCCC[C@H](C)Oc2ccc(NC(=O)c3ccncc3)cc2C1=O | 7 | 2 | -4 | x | 0 | 1
COCCN1CCN(Cc2cn(C)nc2-c2ccc(Oc3ccccc3)cc2)CC1 | 2 | -3 | 0 | x | 0 | -2
CCCC(=O)Nc1sc(Cc2ccccc2)c(C)c1C(N)=O | -12 | 4 | -24* | -6 | 0 | -2
CC(=O)Oc1ccccc1C(=O)C=Cc1cccc([N+](=O)[O-])c1 | -4 | 4 | -45* | 4 | 0 | 4
Cc1ccc(-c2cc(-c3n[nH]c(=S)o3)c3ccccc3n2)cc1 | x | x | -18* | -3 | 0 | x
Cc1ccc(CNC(=S)Nc2cc(C(=O)O)ccc2C)cc1 | x | x | 9 | -2 | 0 | x
COc1cc(C(=O)Nc2cccc(-c3nnc(-c4ccco4)o3)c2)ccc1OC(C)=O | x | 0 | x | 0 | 44* | -4
O=C1Nc2ccccc2N(O)N1c1ccc(Cl)cc1 | x | x | 11 | -4 | 0 | x
S=C1NCCOCCOCCOCCNC(=S)N2CCOCCOCCN1CCOCCOCC2 | 3 | x | 13 | 15 | 43* | x
COC(=O)[C@@]1(Cc2ccccc2)[C@H]2C(=O)N(C)C(=O)[C@H]2[C@H]2CN=C(SCc3ccc(C#N)cc3)N21 | 1 | 0 | -21* | 0 | 0 | 1
CN1CCN(CC(=O)NC2CCCCC2)CC1 | -2 | 8 | x | 92* | x | 2
COc1ccccc1OCC(=O)OCC(=O)Nc1sccc1C(N)=O | x | x | -4 | 4 | 0 | x
COc1ccc2c3c(n(C)c2c1)[C@@H](CO)N(C(C)=O)CC31CN(C(=O)c2cnccn2)C1 | -2 | x | -3 | x | 0 | x
Cc1ccc(C(NC(=O)N2CCOCC2)C(Cl)Cl)cc1F (stereo not drawn) | x | x | x | 5 | x | x
CCSc1cc(C)nc2c(-c3ccccc3)c(C)nn12 | -4 | 2 | x | -2 | x | -1
SMILES | PGC1a acetyl inh | PglD DTNB | rRNA inh HTS | Vif inh | FGF22 binding | Cneo AK release
COc1ccc(-c2cc3ccccc3cn2)cc1 | 6 | -1 | 0 | 6 | 44* | -1
COCC(=O)Nc1ccc2c(c1)OC[C@H](C)N(CC1CC1)C[C@@H](C)[C@@H](OC)CN(C)C2=O | -5 | -4 | 3 | x | 0 | -3
COP(=O)(CN(Cc1ccccc1)C(=S)Nc1c(C)cccc1C)OC | 7 | x | 17 | -1 | 0 | x
C[C@H](CO)N1C[C@H](C)[C@@H](CN(C)S(=O)(=O)c2cn(C)cn2)Oc2ccc(NC(=O)Cc3cn(C)c4ccccc34)cc2C1=O | 2 | 8 | -2 | x | 0 | 2
COc1ccc(CNS(=O)(=O)c2ccc3c(c2)NC(=O)C(C)S3)cc1 (stereo not drawn) | x | -5 | -19* | -24 | 0 | 0
CC(=O)c1ccc(Nc2c3c(nc4ccccc24)CCCC3)cc1 | -20 | x | -35* | 7 | 0 | x
COC(=O)[C@H]1[C@H](CO)[C@H]2Cn3c(ccc(/C=C/c4ccccc4)c3=O)[C@H]2N1CC1CCCCC1 | -7 | x | -3 | x | x | x
O=C(Cc1ccccc1)N1CC[C@@H]2[C@H]1c1cc(-c3ccccc3)ccc1N[C@@H]2CO | 1 | 4 | -47 | x | 0 | 8
C[C@@H](NC(=O)C[C@@H]1CC[C@H]2[C@@H](COC[C@H](O)CN2C(=O)Nc2cccc(Cl)c2)O1)c1ccccc1 | -1 | 3 | -58 | x | 0 | -2
O=C(C[C@@H]1CC[C@@H]2[C@H](COC[C@@H](O)CN2C(=O)c2ccncc2)O1)NC1CCC1 | 4 | 1 | 1 | x | 0 | 4
CCOC(=O)c1ccccc1NC(=O)COC(=O)C1CC(=O)N(CCc2ccccc2)C1 (stereo not drawn) | x | x | 6 | -1 | 0 | x
Oc1[nH]c(=S)sc1/C=C1\C(c2ccccc2)=Nc2ccccc21 | x | x | x | 69* | x | x
Cc1ccc(NC(=O)c2ccc([N+](=O)[O-])o2)cc1S(=O)(=O)N1CCOCC1 | -191 | x | -23* | -3 | 43 | x
C[C@H]1CCCCO[C@@H](CN(C)Cc2ccc(C(=O)O)cc2)[C@@H](C)CN([C@@H](C)CO)C(=O)c2cc(NS(=O)(=O)c3cn(C)cn3)ccc2O1 | 4 | 6 | -1 | x | 0 | 0
O=C(O)CCn1ncc2ccccc2c1=O | -9 | 1 | 14 | -9 | 43* | -1
CC(=O)NN1C(=O)c2ccc3c4c(ccc(c24)C1=O)C(=O)N(NC(C)=O)C3=O | x | 3 | -22* | -3 | 0 | 0
CC(OC(=O)C1=COCCO1)C(=O)Nc1cc(S(=O)(=O)N2CCCCC2)ccc1Cl (stereo not drawn) | x | -5 | 8 | -1 | 43* | 4
O=C(N[C@H]1CC[C@@H](CC(=O)N2CCCCC2)O[C@@H]1CO)c1ccc2c(c1)OCO2 | -2 | 2 | 3 | x | 0 | -13
C[C@@H]1CN([C@H](C)CO)C(=O)Cc2cc(NC(=O)Nc3ccc4c(c3)OCO4)ccc2O[C@H]1CN(C)C(=O)Nc1cccc2ccccc12 | 0 | -4 | -1 | x | -1 | -2

Compound activity as filed in PubChem.
